B1: tRNA (parent)
chain: GUUCCGUUGGCGUAAUGGUAACGCGUCUCCCUCCUAAGGAGAAGACUGCGGGUUCGAGUCCCGUACGGAACG

Variants of: B1
Test: yeast fitness, log relative to wild type (ln ratio); higher = fitter; tRNA-Arg(CCU), competitive growth, 37 C, 1 M NaCl
Summary of the method: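 Genotype fitness is expressed as the natural log of its generations over those of the wild type. Each pool of the tRNA-Arg(CCU) variant library, carried on a HIS3 centromeric plasmid in BY4742 lacking the chromosomal gene, came from one of two independent transformations and grew 4 generations in SC-HIS at 30 °C before ~6.5 generations (~26.5 h) in SC-HIS 1M NaCl at 37 °C. Generation numbers used OD-scaled log2 output/input frequencies from 125 bp paired-end Illumina sequencing, combined across replicates by inverse-variance weighting.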

Variant	yeast fitness (ln)
G1A C27U A43C C46U A69G A70U	-0.324
G1A U2C G6A C27U A43C C46U A69G A70G C71U	-0.0929
U2G A43C C46U C66A	-0.101
U2C G6U C27U C46U C66U	-0.183
U2C C27U C66U A69G A70G	-0.185
G1A G6A C27U A43C C46U C66U A70G C71U	-0.338
G1A C27U C46U C66A A69G A70G C71U	-0.193
G1A G6U C27U A43C C46U C66U A70U C71U	-0.471
G1A U2G G6U C27U C46U C71U	-0.259
G1A U2G G6U C66U A69G A70U	-0.386
G1A U2G C46U C66A A70U	-0.109
G1A U2G C27U C46U A69G C71U	-0.206
U2G C27U A43C C66U A69G A70G	-0.348
G1A U2C C27U A43C C66U A69G A70G C71U	-0.21
G6A C27U C46U C66U A69G A70G	-0.213
G6A C46U C66U A69G A70U C71U	-0.35
G1A A43C C66U A69G A70U	-0.373
G1A U2G C27U A43C C46U C71U	-0.0914
G1A U2G C46U C66U A69G C71U	-0.318
G6U C27U A43C C46U C66U A70G	-0.255
U2C G6U C27U A43C C46U A69G A70G	-0.227

Variant	yeast fitness (ln)
G1A G6U A43C C46U A70G C71U	-0.301
G6U A43C C66A A69G A70G C71U	-0.299
G1A U2C C27U A43C C46U C66A A70U	-0.106
G6A C46U C66A C71U	-0.349
U2C G6U C27U C46U C66U A69G A70G	-0.3
U2C G6U A43C C66U	-0.161
U2C G6A C27U A69G A70U C71U	-0.309
G1A G6A A69G C71U	-0.146
G6U C27U A43C C66U	-0.227
U2C G6A C27U A43C C66A A70U	-0.0983
U2C G6U C66A A69G A70U C71U	-0.487
U2G C27U A43C C46U C66U A69G A70G C71U	-0.249
G6U A43C A70U	-0.164
U2C G6A C27U A43C C46U C66U A70U	-0.0567
G1A U2G G6A A69G A70U	-0.153
G1A U2C G6U C27U C46U C66A A70G	-0.0541
U2G C27U A43C C46U A69G A70G C71U	-0.132
U2G G6A C27U A43C C46U C66U C71U	-0.282
G6A A43C C46U A69G A70G C71U	-0.241
G1A G6U C27U A43C A69G A70U	-0.481
G1A U2G G6U A43C C46U C66A	-0.364

Variant	yeast fitness (ln)
C27U C46U C66U	-0.0577
U2C C66U A69G A70G C71U	-0.101
G1A U2C G6A A43C C66U A70G C71U	-0.00743
G6A C27U A43C C46U C66A A70U	-0.193
U2G G6A A70G	-0.114
U2C A43C C66A A69G A70G C71U	-0.168
G1A U2C C27U C66U C71U	-0.33
U2C A69G A70U	-0.117
G1A C46U A70G C71U	-0.0168
U2G C27U A43C A70G C71U	-0.151
G1A U2G G6U C27U A43C C46U A70U C71U	-0.339
G1A U2G C27U C46U C66A A70G C71U	-0.203
U2C G6A C66U A69G	-0.271
G1A U2G C27U C66U A70G C71U	-0.321
U2G G6U C27U A43C C66U A69G A70G	-0.39
U2G G6U C46U C66A A69G A70U	0.00778
G1A G6A C27U C46U C66U A70G C71U	-0.21
U2G A43C C46U C66U A69G A70G C71U	-0.244
G6A C27U A43C C66U A70G	-0.426
G1A U2G G6A A43C A70U C71U	-0.309
G1A U2C G6A C46U A69G A70U	-0.0526

Variant	yeast fitness (ln)
G6U A43C C46U C66U C71U	-0.254
U2C G6A A70G	-0.0119
G1A U2C G6A C46U C66U A70G	-0.0233
G1A U2C G6A C46U C66U A70U	-0.182
G1A G6U C27U A43C C66U A70U	-0.381
C27U A43C C46U C71U	-0.0385
U2C G6U C27U C66A A69G A70G C71U	-0.0793
G1A C27U A43C C66U A69G A70U C71U	-0.505
G1A U2C G6U C46U A70U	-0.0682
G1A U2C G6A C27U C46U C66U C71U	-0.348
U2G G6A A69G A70G	-0.139
U2G G6U A43C C46U C66A A70G	-0.251
G1A G6A C27U A43C C46U C66A A69G A70G C71U	-0.302
U2G G6A A43C C46U A69G A70G C71U	-0.226
U2G C27U A43C C66A A70U	-0.0548
G6A A43C C46U C66A A70G C71U	-0.286
G6U C27U C66U A70U C71U	-0.36
G1A G6U A43C C46U	-0.155
A43C C66A	-0.0164
G1A G6A C27U A43C C46U C71U	-0.247
